One data set deals with MT4. As to the kind of experiment: Cytotoxicity against human MT4 cells assessed as firefly luciferase activity at 1 to 100 uM after 6 to 7 days by chemiluminescence assay. The data set is classed as cell-based. As to conditions: mt4, 100 µM. An outline of the steps:
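1×10^3 MT-4 Luc cells constitutively expressing luciferase were exposed to varying peptide concentrations in the HIV-1 HXB2 (ca. 0.2-10 ng p24) infection format. Cells lysed after 6-7 d and luciferase measured by chemiluminescence. Cytotoxicity is read as loss of luciferase signal.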

Data set [1] relates to Human immunodeficiency virus 1. As to the kind of experiment: Antiviral activity against HIV1 HXB2 infected in human MT4 cells assessed as firefly luciferase activity at 20 uM after 6 to 7 days by chemiluminescence assay. The format is functional, organism-based. An outline of the steps: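 MT-4 Luc cells (constitutively high luciferase; HIV-1-induced cell death lowers signal), 1×10^3 cells per well, infected with HIV-1 HXB2 (ca. 0.2-10 ng p24) with varying peptide concentrations present. Lysed 6-7 d post-infection; luciferase read by chemiluminescence. Protection from HIV-1-induced death keeps signal high, and a fall in signal also serves as the cytotoxicity read-out.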

In data set [2] the target is T1, Human immunodeficiency virus type 1 integrase (Human immunodeficiency virus 1, UniProt Q7ZJM1). As to the kind of experiment: Inhibition of HIV1 integrase 3'-end processing activity after 1 hr by densitometric analysis.
The target in data set [3] is Human immunodeficiency virus type 1 reverse transcriptase (Human immunodeficiency virus 1, UniProt Q72547). Kind of data set: Inhibition of HIV1 reverse transcriptase-associated ribonuclease H activity by fluorescence assay.
The target in data set [4] is T1, Human immunodeficiency virus type 1 integrase. As to the kind of experiment: Inhibition of HIV1 integrase strand transfer activity after 1 hr by densitometric analysis.
Data set [5] deals with Human immunodeficiency virus 1. Kind of data set: Antiviral activity against HIV1 HXB2 infected in human MT4 cells assessed as inhibition of viral p24 antigen production at 0.5 uM measured on day 4 post viral infection by ELISA. The format is functional, organism-based. The essentials:
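1×10^5 MT-4 cells incubated 30 min at room temperature with HIV-1 HXB2 supernatant (ca. 0.2-50 ng p24), washed and cultured with 0.5 μM peptide or without. Supernatants collected at several time points for p24 ELISA, with cells passaged as needed.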
(In an ELISA, binding on a coated surface is turned into a signal by an enzyme label.)

In data set [6] the test system is Human immunodeficiency virus 1. As to the kind of experiment: Antiviral activity against HIV1 HXB2 infected in CD4/CXCR4-expressing human NP2 cells assessed as generation of viral DNA at late stage of reverse transcription at 0.5 uM measured on day 2 post viral infection by quantitative RT-PCR analysis relative to control. The data set is classed as functional. An outline of the steps: (§1)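 NP2-CD4-CXCR4 cells infected with HIV-1 HXB2 with or without 0.5 μM peptide (DMSO control). Genomic DNA extracted day 2 post-infection. Viral DNA quantified by real-time PCR for strong-stop DNA, late reverse-transcription products, Alu-LTR (integrated) and 2-LTR (end-joined) products. Each is expressed as % of the DMSO-treated control.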

Data set [7] has as its system Human immunodeficiency virus 1. Kind of data set: Antiviral activity against HIV1 HXB2 infected in CD4/CXCR4-expressing human NP2 cells assessed as host cellular enzyme catalyzed end-joined viral genome production at 0.5 uM measured on day 2 post viral infection by quantitative RT-PCR analysis relative to control. The data set is classed as functional. An outline of the steps:
as §1

Data set [8] in a line: Selectivity index, ratio of cytotoxicity against human MT4 cells to antiviral activity against HIV1 JRCSF infected in CD4/CCR5-expressing human NP2 cells. The format is toxicity, cell-based. As to conditions: read-out: Selectivity Index.
For data set [9], the system named is Human immunodeficiency virus 1. As to the kind of experiment: Antiviral activity against HIV1 JRCSF infected in CD4/CCR5-expressing human NP2 cells assessed as inhibition of viral p24 antigen production measured on day 4 post viral infection by ELISA. The data set is classed as functional, organism-based. As to conditions: JRCSF ISOLATE. An outline of the steps: (§2)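 1×10^5 NP2-CD4-CCR5 cells incubated 30 min at room temperature with HIV-1 JR-CSF supernatant (ca. 0.2-50 ng p24), washed and cultured with varying peptide concentrations. Supernatant p24 measured by ELISA on day 4 post-infection.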

Data set [10] concerns Human immunodeficiency virus 1. As to the kind of experiment: Antiviral activity against HIV1 HXB2 infected in CD4/CXCR4-expressing human NP2 cells assessed as total genome of infected virus at 0.5 uM measured on day 2 post viral infection by quantitative RT-PCR analysis relative to control. The data set is classed as functional. An outline of the steps:
as §1

Data set [11] deals with Human immunodeficiency virus 1. As to the kind of experiment: Antiviral activity against HIV1 JRCSF infected in CD4/CCR5-expressing human NP2 cells assessed as inhibition of viral p24 antigen production at 0.8 uM measured on day 4 post viral infection by ELISA. The data set is classed as functional. Particulars: Human immunodeficiency virus 1, JRCSF ISOLATE, NP2, 96 h. The essentials: as §2

For data set [12], the target named is Human immunodeficiency virus type 1 integrase (Human immunodeficiency virus 1) (UniProt Q7ZJM1). As to the kind of experiment: Inhibition of HIV1 HXB2 integrase-mediated integrate viral genome production in CD4/CXCR4-expressing human NP2 cells assessed as production of integrate viral genome at 0.5 uM measured on day 2 post viral infection by quantitative RT-PCR analysis. Details: scale not given: the % may be the effect or the level left. The format is cell-based. The essentials:
as §1

The record followed here is ChEMBL document CHEMBL1155449, “Peptide HIV-1 integrase inhibitors from HIV-1 gene products” (J Med Chem, 2010).

Calls of active or inactive are those of the source. No cut-off for these calls is given here. Where a SMILES comes first, the peptide text is derived from it.

T1 sequence (Q7ZJM1 whole entry): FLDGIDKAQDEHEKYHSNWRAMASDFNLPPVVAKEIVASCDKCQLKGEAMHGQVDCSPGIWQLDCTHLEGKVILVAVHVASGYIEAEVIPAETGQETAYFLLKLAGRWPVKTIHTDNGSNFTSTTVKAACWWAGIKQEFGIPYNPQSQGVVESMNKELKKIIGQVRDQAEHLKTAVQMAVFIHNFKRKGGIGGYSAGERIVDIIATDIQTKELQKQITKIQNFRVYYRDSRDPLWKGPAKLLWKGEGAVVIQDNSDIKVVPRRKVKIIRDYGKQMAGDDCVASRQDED
Sequence of Human immunodeficiency virus type 1 integrase (Human immunodeficiency virus 1) (Q7ZJM1 as listed by the source): as the sequence (Q7ZJM1 whole entry) above

On to `CC[C@H](C)[C@H](NC(C)=O)C(=O)N[C@@H](Cc1cnc[nH]1)C(=O)N[C@@H](Cc1ccccc1)C(=O)N[C@@H](CCCNC(=N)N)C(=O)N[C@H](C(=O)NCC(=O)N[C@@H](CCCNC(=N)N)C(=O)N[C@@H](CCCNC(=N)N)C(=O)N[C@@H](CCCNC(=N)N)C(=O)N[C@@H](CCCNC(=N)N)C(=O)N[C@@H](CCCNC(=N)N)C(=O)N[C@@H](CCCNC(=N)N)C(=O)N[C@@H](CCCNC(=N)N)C(=O)N[C@@H](CCCNC(=N)N)C(N)=O)[C@@H](C)CC` (Ac-IHFRIGRRRRRRRR-NH2), for which the Activity result in the data set on MT4 is recorded as “Non-toxic”. Also, the result in data set [1] was inactive.
Regarding `CC(=O)N[C@@H](CC(C)C)C(=O)N[C@@H](CCC(N)=O)C(=O)N[C@@H](CCC(N)=O)C(=O)N[C@@H](CC(C)C)C(=O)N[C@@H](CC(C)C)C(=O)N[C@@H](Cc1ccccc1)C(=O)N[C@@H](CCCNC(=N)N)C(=O)N[C@@H](CCCNC(=N)N)C(=O)N[C@@H](CCCNC(=N)N)C(=O)N[C@@H](CCCNC(=N)N)C(=O)N[C@@H](CCCNC(=N)N)C(=O)N[C@@H](CCCNC(=N)N)C(=O)N[C@@H](CCCNC(=N)N)C(=O)N[C@@H](CCCNC(=N)N)C(N)=O` (Ac-LQQLLFRRRRRRRR-NH2), in the data set on MT4, the Activity result is reported as “Non-toxic”.
In general, IC50 refers to the point on the concentration scale where inhibition reaches its midpoint. For the molecule `CC[C@H](C)[C@H](NC(=O)[C@H](C)NC(=O)[C@H](CCC(=O)O)NC(C)=O)C(=O)N[C@H](C(=O)N[C@@H](CCCNC(=N)N)C(=O)N[C@H](C(=O)N[C@@H](CC(C)C)C(=O)N[C@@H](CCC(N)=O)C(=O)N[C@@H](CCC(N)=O)C(=O)N[C@@H](CC(C)C)C(=O)N[C@@H](CC(C)C)C(=O)N[C@@H](Cc1ccccc1)C(=O)N[C@H](C(=O)N[C@@H](Cc1cnc[nH]1)C(=O)N[C@@H](Cc1ccccc1)C(=O)N[C@@H](CCCNC(=N)N)C(=O)N[C@H](C(=O)NCC(=O)N[C@@H](CCCNC(=N)N)C(=O)N[C@@H](CCCNC(=N)N)C(=O)N[C@@H](CCCNC(=N)N)C(=O)N[C@@H](CCCNC(=N)N)C(=O)N[C@@H](CCCNC(=N)N)C(=O)N[C@@H](CCCNC(=N)N)C(=O)N[C@@H](CCCNC(=N)N)C(=O)N[C@@H](CCCNC(=N)N)C(N)=O)[C@@H](C)CC)[C@@H](C)CC)[C@@H](C)CC)[C@@H](C)CC`, the half-inhibitory concentration (IC50) in [2] was 6 nM; in data set [3], more than 500 nM; in data set [4], 5 nM. Moreover, the Activity result in the data set on MT4 is recorded as “Non-toxic”. In addition, the outcome in data set [1] was Active.
The term inhibition denotes the change of the read-out against control, counted positive when it falls. On to `CC[C@H](C)[C@H](NC(=O)[C@H](CCCNC(=N)N)NC(=O)[C@H](Cc1ccccc1)NC(=O)[C@H](Cc1cnc[nH]1)NC(=O)[C@@H](NC(=O)[C@H](Cc1ccccc1)NC(=O)[C@H](CC(C)C)NC(=O)[C@H](CC(C)C)NC(=O)[C@H](CCC(N)=O)NC(=O)[C@H](CCC(N)=O)NC(=O)[C@H](CC(C)C)NC(C)=O)[C@@H](C)CC)C(=O)NCC(=O)N[C@@H](CCCNC(=N)N)C(=O)N[C@@H](CCCNC(=N)N)C(=O)N[C@@H](CCCNC(=N)N)C(=O)N[C@@H](CCCNC(=N)N)C(=O)N[C@@H](CCCNC(=N)N)C(=O)N[C@@H](CCCNC(=N)N)C(=O)N[C@@H](CCCNC(=N)N)C(=O)N[C@@H](CCCNC(=N)N)C(N)=O`, for which the half-maximal inhibitory concentration (IC50) in data set [2] was 8 nM; in data set [3], more than 500 nM; in data set [4], 4 nM. The inhibition result in data set [5] was “Active”. Further, the Activity result is “Non-toxic” in the data set on MT4; 84.4% in data set [6]; 779.8% in data set [7]; 139.7% in data set [10]; 15.8% in data set [12]. Besides, the selectivity ratio in data set [8] was determined as 10. Also, in [9], the inhibition entry is “Dose-dependent effect”. In data set [11], the inhibition at 0.8 µM stood at 50%.
